{
  "source": "ChEMBL document CHEMBL5321214",
  "about": "“Targeting the multifaceted neurotoxicity of Alzheimer's disease by tailored functionalisation of the curcumin scaffold” (Eur J Med Chem, 2023)",
  "key": {"Drosophila [1]": {"test_system": "Drosophila", "assay": "Downregulation of Nrf2 transcript expression in Spastin Drosophila (Tubulin/Gal4 RNAi DSpast) neurodegenerative model at 10 uM flies raised in compound-enriched food by real-time PCR analysis", "assay_type": "functional", "how_it_was_run": "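Total RNA from 5 third-instar Spastin-RNAi larvae raised on standard or compound-enriched food; Tubulin-Gal4/+ as control line. One-step SYBR RT-qPCR normalised to Rp49 by the 2^−ΔΔCt method. n = 3 experiments; one-way ANOVA, Tukey's test.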"}, "Microglia [2]": {"test_system": "Microglia", "assay": "Antiinflammatory activity against Sprague-Dawley rat microglial cells assessed as downregulation of IL-1 beta mRNA expression at 2.5 uM pretreated with compound for 1 hr followed by LPS stimulation for 6 hrs by real-time PCR analysis", "assay_type": "functional, cell-based", "details": "time 7.0 hrs", "how_it_was_run": "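Primary cortical microglia (postnatal day 1 rat pups, shaken off mixed glial cultures, ~97% Iba1-positive). Compound (DMSO ≤0.1%) for 1 h, then 100 ng/mL ultra-pure E. coli LPS for 6 h. QIAzol RNA extraction, SuperScript IV reverse transcription, real-time PCR. Mean ± SEM, n = 3 in triplicate; one-way ANOVA, Holm-Sidak test.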"}, "Drosophila [3]": {"test_system": "Drosophila", "assay": "Antioxidant activity in Spastin Drosophila (Tubulin/Gal4 RNAi DSpast) neurodegenerative model assessed as decrease in intracelluar ROS level in A2 muscle at 10 uM flies raised in compound-enriched food by DHE staining based fluorescence analysis", "assay_type": "functional, organism-based", "how_it_was_run": "(§1)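 Spastin-RNAi (Tubulin-Gal4 cross, 28 °C) third-instar larvae raised on compound-enriched food, dissected in HL3, stained 30 min with 30 μM DHE, fixed in 4% PFA, DAPI counterstained. Confocal imaging (DHE 580–630 nm); two 2500 μm² ROIs per muscle or two 1900 μm² ROIs per brain, 10–15 larvae per group; DHE/DAPI ratio.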"}, "Drosophila [4]": {"test_system": "Drosophila", "assay": "Antioxidant activity in Spastin Drosophila (Tubulin/Gal4 RNAi DSpast) neurodegenerative model assessed as decrease in intracelluar ROS level in brain at 10 uM flies raised in compound-enriched food by DHE staining based fluorescence analysis", "assay_type": "functional, organism-based", "how_it_was_run": "as §1"}, "[5]": {"assay": "Toxicity against Drosophila W1118 assessed as proportion of eclosed-flies at 10 uM measured after 72 hrs"}, "Microglia [6]": {"test_system": "Microglia", "assay": "Cytotoxicity against Sprague-Dawley rat microglial cells assessed as decrease in cell viability at 5 uM incubated for 24 hrs by MTT assay", "assay_type": "toxicity, cell-based", "how_it_was_run": "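Primary rat microglia, 6×10^4 cells/well, switched to serum-free medium 1 h before 24 h exposure (1–20 μM, DMSO ≤0.1%). MTT 0.18 mg/mL for 4 h at 37 °C, formazan dissolved in DMSO, absorbance 570 nm (reference 630 nm). Vehicle-treated cells = 100% viability.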"}, "[7]": {"target": "Amyloid-beta precursor protein (Homo sapiens) (UniProt P05067)", "sequence (P05067 whole entry)": "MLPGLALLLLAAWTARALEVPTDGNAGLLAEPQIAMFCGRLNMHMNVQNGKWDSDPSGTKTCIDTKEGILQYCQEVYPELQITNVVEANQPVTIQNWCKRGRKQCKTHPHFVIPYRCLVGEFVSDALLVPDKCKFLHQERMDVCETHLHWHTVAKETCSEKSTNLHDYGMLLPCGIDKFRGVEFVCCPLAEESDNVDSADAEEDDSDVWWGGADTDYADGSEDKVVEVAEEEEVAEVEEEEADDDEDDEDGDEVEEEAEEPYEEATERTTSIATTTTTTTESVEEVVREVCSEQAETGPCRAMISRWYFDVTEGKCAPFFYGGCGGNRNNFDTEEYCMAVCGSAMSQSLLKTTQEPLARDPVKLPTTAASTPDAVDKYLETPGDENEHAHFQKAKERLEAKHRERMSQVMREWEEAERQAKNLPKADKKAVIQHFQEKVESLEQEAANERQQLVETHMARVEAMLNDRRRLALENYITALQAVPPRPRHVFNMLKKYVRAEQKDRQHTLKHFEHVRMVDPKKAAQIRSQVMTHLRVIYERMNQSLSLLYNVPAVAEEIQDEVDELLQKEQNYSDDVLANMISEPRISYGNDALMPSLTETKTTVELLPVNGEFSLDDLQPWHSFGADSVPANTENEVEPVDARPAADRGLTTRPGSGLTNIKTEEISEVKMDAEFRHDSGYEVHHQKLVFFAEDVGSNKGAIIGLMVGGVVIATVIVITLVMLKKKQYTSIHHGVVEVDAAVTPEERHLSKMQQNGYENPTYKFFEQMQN", "assay": "Anti-oligomeric activity against Abeta42 (unknown origin) assessed as depletion of the formation of toxic HMW Abeta42 oligomers at 5 uM measured at day 7 from sample solubilization by capillary electrophoresis assay", "details": "time 7.0 day", "how_it_was_run": "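Aβ42 stock diluted to 221 μM in 20 mM sodium phosphate pH 7.4 containing compound (ethanol stocks 1.53 mM). Capillary electrophoresis: BGE 80 mM sodium phosphate pH 7.4, 30 mbar × 3 s hydrodynamic injection, +12 kV, 25 °C, 200 nm detection. Oligomers assigned by effective mobility; HMW oligomer peak quantified semiquantitatively as normalised area %.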"}, "[8]": {"assay": "Toxicity against Drosophila W1118 assessed as proportion of eclosed-flies at 50 uM measured after 72 hrs"}, "[9]": {"assay": "Toxicity against Drosophila W1118 assessed as proportion of eclosed-flies at 1 uM measured after 72 hrs"}},
  "note": "Active and inactive are the calls of the source. The rule behind the calls is not given here.",
  "data": [
    {"smiles": "CCCCn1cc(C/C(C(=O)/C=C/c2ccc(OC)cc2)=C(O)\\C=C\\c2ccc(OC)cc2)nn1", "values": [
      {"measurement": "inhibition", "setting": "Drosophila [1]", "value": "Active"},
      {"measurement": "Activity", "setting": "Microglia [2]", "value": "Active"},
      {"measurement": "Activity", "setting": "Drosophila [3]", "value": "Active"},
      {"measurement": "Activity", "setting": "Drosophila [4]", "value": "Active"},
      {"measurement": "Activity", "setting": "[5]", "value": 93.831, "unit": "%"},
      {"measurement": "Activity", "setting": "Microglia [6]", "value": "Toxic"},
      {"measurement": "Activity", "setting": "[7]", "value": "Active"},
      {"measurement": "Activity", "setting": "[8]", "value": 71.309, "unit": "%"},
      {"measurement": "Activity", "setting": "[9]", "value": 95.238, "unit": "%"}
    ]}
  ]
}
